pIC50: −log10 of the molar value.
How the values were obtained:
[1] = molecular target: human KMO (Homo sapiens, UniProt O15229); test: Kinetics study; type: biochemical; conditions: Lineweaver-Burk plots, 0–40 μM compound, 0–20 μM L-Kyn
In short: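 Human KMO was exposed to graded test compound concentrations across a range of L-Kyn concentrations. Reaction velocities were plotted as double reciprocals (Lineweaver-Burk). Inhibition type was assigned from how the x- and y-intercepts, reflecting Km and Vmax, shifted with inhibitor. Each condition was run in triplicate, and the experiments were repeated three times.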

[2] = tested on: KMO; conditions: read-out: IC50 (KMO inhibitor); cited from earlier work

Sequence of human KMO (O15229 whole entry): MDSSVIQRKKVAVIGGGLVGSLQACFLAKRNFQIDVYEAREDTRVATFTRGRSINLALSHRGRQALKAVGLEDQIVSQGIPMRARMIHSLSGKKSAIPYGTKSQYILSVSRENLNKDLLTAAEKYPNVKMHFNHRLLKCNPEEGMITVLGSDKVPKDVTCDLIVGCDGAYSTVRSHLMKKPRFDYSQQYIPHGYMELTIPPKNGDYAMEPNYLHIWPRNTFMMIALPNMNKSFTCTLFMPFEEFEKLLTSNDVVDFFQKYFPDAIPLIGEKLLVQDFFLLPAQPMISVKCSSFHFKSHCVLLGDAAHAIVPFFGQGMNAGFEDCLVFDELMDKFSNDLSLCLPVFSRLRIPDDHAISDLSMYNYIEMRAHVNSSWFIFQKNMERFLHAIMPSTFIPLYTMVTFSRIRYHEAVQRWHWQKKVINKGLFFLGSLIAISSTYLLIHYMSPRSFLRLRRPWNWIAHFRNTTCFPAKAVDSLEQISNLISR

Row | Structure (SMILES) | Inhibition type [1] | Inhibition type ([1]; listed as apigenin) | pIC50 [2] | Inhibition type ([1]; listed as genkwanin)
1 | O=c1cc(-c2ccc(O)cc2)oc2cc(O)cc(O)c12 [Apigenin] | non-competitive inhibition | non-competitive inhibitors | – | –
2 | Cc1ccc([C@@H](C)Oc2cc3onc(CCC(=O)O)c3cc2Cl)nn1 [GSK 366] | – | – | 8.64 | –
3 | COc1cc(O)c2c(=O)cc(-c3ccc(O)cc3)oc2c1 [Genkwanin] | non-competitive inhibition | – | – | non-competitive inhibitors
4 | O=C(O)[C@H]1C[C@@H]1C(=O)c1ccc(Cl)c(Cl)c1 [UPF-648] | – | – | 7.70 | –
